Test: Toxicity liver stage against HepG2, at 10uM
Assay type: cell-based
Design: test concentration 10 uM, cell line HepG2-A16-CD81EGFP
Settings: human, HepG2-A16-CD81EGFP cells; read-out: INHIBITION
Summary of the method: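 Uninfected HepG2-A16-CD81EGFP cells, 3 × 10^3 per well, 1536-well, plated on prespotted compound at 10 μM final, parasite-free screening media added to match infected plates; puromycin 10 μM positive, DMSO 0.5% negative; run in parallel with 48 h PbLuc assay at 37 °C, 5% CO2; viability by CellTiter-Glo luminescence, normalized to controls.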

Row | SMILES | cytotoxicity at 10 µM
1 | COc1ccc(Cl)cc1NCC(=O)NCCNc1cnccn1 | -11.4%
2 | NC(=O)CN1C(=O)CO[C@H]2CN(Cc3ccc(F)c(F)c3)C[C@H]21 | 2.44%
3 | COc1ccccc1CN1CC(OC)CN(C(=O)CC(C)C)CC1=O (configuration not stated) | -3.3%
4 | COc1cccc(OC)c1C(=O)N1CC(=O)N(C2CCC2)CC(O)C1 (configuration not stated) | -5.59%
5 | COc1cc2nc(C)n(CC(=O)NCCO)c(=O)c2cc1OC | -8.12%
6 | Cc1cccc(C)c1NC(=O)CC(CN1CCN(C)CC1)C(=O)O (configuration not stated) | -3.68%
7 | Cc1cc(O)cc(=O)n1CCCC(=O)Nc1n[nH]c2cccc(F)c12 | -8.85%
8 | CN(C)S(=O)(=O)NCc1nn(CCN2CCCC2)c(=O)c2ccccc12 | -6.88%
9 | CC(C)c1cc2c(O)nc(CSCC(=O)NCc3ccncc3)nc2s1 | -6.18%
10 | CN(C)CCCNC(=O)c1cc(Cl)ccc1Cl | -6.56%
11 | CC(CO)NC(=O)c1ccc2[nH]/c(=N\S(C)(=O)=O)sc2c1 (configuration not stated) | -3.24%
12 | CC(=O)c1c(C)nn(S(=O)(=O)c2ccc(C)c(C)c2)c1C | -8.46%
13 | CCOCCCNC(=O)C(C)n1cc(Br)cn1 (configuration not stated) | -4.24%
14 | CCn1cc(CNC(=O)C(C)C)cn1 | 7.74%
15 | CCCc1noc(C2CCN(S(=O)(=O)c3cccs3)CC2)n1 | 1.5%
16 | CCn1nccc1CNC(=O)C(C)n1cc2c(n1)c(C)nn2C (configuration not stated) | 5.32%
17 | CN1CCC(c2cccc(NCc3nccn3C)n2)CC1 | 8.28%
18 | c1cc(CNc2ncc(-c3cnccn3)c([C@@H]3CCCO3)n2)ccn1 | 8.99%
19 | O=C(N1CCOCC1)N1CCCC(c2ncncc2-c2ccncc2)C1 (configuration not stated) | -25.9%
20 | Cc1ccc(S(=O)(=O)N2C[C@H]3C[C@H](NC(=O)c4cc(C)no4)[C@H]3C2)cc1 | -11.2%
21 | Cc1ccc2c(c1)C(=O)NCC1(CCN(C(=O)c3cc(C)no3)CC1)O2 | -20.8%
22 | CSCC[C@H]1CN2CCC[C@H]2CN1Cc1cn(C)nc1C | -9.85%
23 | O=C(c1cncnc1)N1C[C@@H]2CC[C@H](Oc3cccc(F)c3)[C@@H]2C1 | -17.1%

Row | SMILES | cytotoxicity at 10 µM
24 | O=C(C1CC1)N1CCC(c2nc(O)c3c(n2)CN(C2CCCC2)CC3)C1 (configuration not stated) | -24.1%
25 | C=C(C)CN(CC)S(=O)(=O)c1c(F)cc(NC(C)=O)cc1F | -47.1%
26 | Cc1nccn1-c1ccc(NS(=O)(=O)c2cnn(C)c2)cn1 | -6.38%
27 | CCOCCOc1ccc(S(=O)(=O)N2CCc3c(nc[nH]c3=O)C2)cc1 | -5.85%
28 | Cn1ccc(C(=O)Nc2nc(-c3ccc4c(c3)CCO4)cs2)cc1=O | -9.46%
29 | CN(CCc1cccs1)CCc1nccs1 | -5.81%
30 | CC1(C)CN(C(=O)Nc2cc(C(F)(F)F)c[nH]c2=O)CCO1 | 5.12%
31 | CCNC(=O)C(C)NC(=O)Nc1ccccc1SCC (configuration not stated) | -7.4%
32 | CC(C)SCc1cccc(NC(=O)NC(C)c2nc[nH]n2)c1 (configuration not stated) | -45.2%
33 | CCC(C)NC(=O)Nc1cccc(OCC#N)c1 (configuration not stated) | -0.146%
34 | COC(=O)NCCC(=O)NC(C)Cc1ccccc1Br (configuration not stated) | -5.29%
35 | CC(C)NC(=O)CN1CCC2(CC1)OCCO2 | -8.67%
36 | CCN1CC(C(=O)NC(C)(C)CC)CC1=O (configuration not stated) | 1.82%
37 | CCCc1ccc(S(=O)(=O)NCCNC(=O)c2ccoc2)cc1 | 7.36%
38 | O=C(NCCN1C(=O)CCC1=O)c1nc2ccccc2c(=O)[nH]1 | -8.99%
39 | CCCNC(=O)CCNC(=O)c1ccccc1N1CCOCC1 | 0.321%
40 | Cc1noc(C)c1CNC(=O)N1CCC(OCC2CC2)CC1 | -11%
41 | CCCc1noc(C(C)N2CCN(c3ccc(C#N)cn3)CC2)n1 (configuration not stated) | -0.487%
42 | OCCN1CCC(CNCc2ccc(N3CCCCC3)cc2)CC1 | -3%
43 | O=S(=O)(c1cccnc1)N1CCCC1COc1ccccc1 (configuration not stated) | -9.32%
44 | CC(C)C1CN(S(=O)(=O)Cc2cccc(C#N)c2)CCS1 (configuration not stated) | 2.66%
45 | CC(CC(=O)NS(C)(=O)=O)C1CCCCC1 (configuration not stated) | -13.5%
46 | N#Cc1ccc(NCCC2CCN(CC(F)(F)F)CC2)nc1 | 5.92%

Row | SMILES | cytotoxicity at 10 µM
47 | CC(C)NC(=O)CN(C)C1CCN(c2ccc(C#N)cn2)CC1 | -16.1%
48 | CCS(=O)(=O)NC1CCCN(c2ccc(F)cc2C)C1=O (configuration not stated) | 3.93%
49 | Cc1cc(CNC(=O)c2cccs2)ccc1S(C)(=O)=O | 3.38%
50 | CNC(=O)NC(=O)CNC(CC(F)(F)F)c1ccc(F)cc1 (configuration not stated) | 7.69%
51 | CC(C)(C(=O)O)S(=O)(=O)c1ccc(Br)cc1 | 4.67%
52 | Cc1ccc(N2CCCC(N3CCC(CO)CC3)C2=O)cc1 (configuration not stated) | 0.473%
53 | COc1ccccc1CN(CC1CCCO1)C(=O)c1ccc(F)cn1 (configuration not stated) | -3.85%
54 | CCC(CC)S(=O)(=O)NC(=O)c1ccc2c(c1)ncn2C | -6.58%
55 | CCn1cc(CNC2CCN(c3cccc(Cl)c3)C2)cn1 (configuration not stated) | -10.1%
56 | O=C(NCc1ccc(Br)c(F)c1)Nc1cn[nH]c1 | -6.62%
57 | Cc1oc(C(=O)O)cc1S(=O)(=O)Nc1cccc(-c2nccs2)c1 | -1.01%
58 | NC(=O)C1(CNCc2csc(-c3cccs3)n2)CCOCC1 | -19.3%
59 | CCC(CC)CNC(=O)N(C)C(C)c1ccccn1 (configuration not stated) | -6.2%
60 | N#CCCN(C(=O)CN1CCCC1C1CCCCC1)c1ccccc1 (configuration not stated) | -12.1%
61 | COc1ccccc1OCC(=O)NS(=O)(=O)c1cc(F)ccc1F | -9.18%
62 | Cc1nc(C(C)(C)NC(=O)Nc2ccccc2)no1 | -1.48%
63 | CN(Cc1cccc(F)c1)C(=O)CN1CCCC1CCc1ccccc1 (configuration not stated) | -12%
64 | O=C(NCCC1CCCO1)c1ccccc1N1CCOCC1 (configuration not stated) | -10.8%
65 | Cc1cc(N2CCN(CC(=O)N(C)C)CC2)nc(-c2ccncc2)n1 | -3.96%
66 | COc1nn(C)c2c1CCCN(C(=O)c1cc[nH]n1)C2 | -5.2%
67 | O=C(c1cn2ccsc2n1)N1CCN(CC2CC2)[C@@H]2CS(=O)(=O)C[C@@H]21 | -2.82%
68 | CN1CCN(Cc2ccccc2Oc2cncc(C(N)=O)n2)CC1 | -4.89%
69 | CSc1ccccc1CN1CCn2nc(CNC(=O)N(C)C)cc2C1 | 19.5%

Row | SMILES | cytotoxicity at 10 µM
70 | CNC(=O)C1CCCN(c2nc(-c3ccco3)nc3c2CCNCC3)C1 (configuration not stated) | -7.74%
71 | CC(C)(C)c1ncc2c(n1)CN(C(=O)c1ccc(C#N)nc1)C2 | -6.39%
72 | CCC(C(=O)N1CCS(=O)(=O)CC1)n1cccn1 (configuration not stated) | 1.28%
73 | COc1ccc2c(c1)C(C(=O)NCCN1CCNC1=O)CC(=O)N2 (configuration not stated) | -1.13%
74 | O=C(O)c1ccccc1C1CCN(C2Cc3ccccc3C2)C1 (configuration not stated) | 12.7%
75 | COc1ccc(C(=O)N2CC[C@@H](N3CCC(O)CC3)[C@H](O)C2)cc1C | -8.1%
76 | N[C@@H]1c2ccccc2C2(CCN(C(=O)c3ccc(=O)[nH]c3)CC2)[C@H]1O | 3.27%
77 | COC(=O)c1ccc(NC(=O)CNCc2ccco2)cc1 | -12%
78 | COc1cccc2c1OCC(C(=O)N1CCN(C3CCSCC3)CC1)C2 (configuration not stated) | -1.62%
79 | COCCC(=O)N1CCCC(CCc2ccc(F)c(F)c2)C1 (configuration not stated) | -2.59%
80 | FC(F)(F)C1CN(Cc2cccc(-c3ccccn3)c2)CCO1 (configuration not stated) | -7.73%
81 | Fc1ccc(C(CNc2ccncn2)N2CCCCC2)cc1 (configuration not stated) | -1.88%
82 | CSCc1nc(CNC(=O)C2CCCN(CC(N)=O)C2)cs1 (configuration not stated) | -7.82%
83 | COC(=O)c1ccc2ccn(CC3CCNC3)c(=O)c2c1 (configuration not stated) | -28%
84 | CCCN(C(=O)COC)c1nc2c(s1)CCc1c-2cnn1C | 5.15%
85 | CC(C)C(C(=O)N1CCN(c2nccs2)CC1)n1cncn1 (configuration not stated) | -4.35%
86 | Cc1nc(CN2CCN(C(C)c3nc(C4CC4)no3)CC2)oc1C (configuration not stated) | -5.95%
87 | Cc1nc(C2CCCN2CCC(=O)N2CCc3ccccc32)no1 (configuration not stated) | -1.07%
88 | Cn1cc(C2CCCN2C(=O)CCc2cnn(-c3ccccc3)c2)cn1 (configuration not stated) | -6.88%
89 | CN(C)c1cc2c(nn1)CCN(C(=O)C1CCCc3ccccc31)C2 (configuration not stated) | -8.57%
90 | Fc1ccc(-c2nc(CN3CCCC3Cn3cncn3)co2)cc1 (configuration not stated) | -8.28%
91 | CCOCC(O)CN1CCN(C(=O)c2ccc(N(C)C)nn2)CC1 (configuration not stated) | -13.1%
92 | O=C(NCCN1CCCCCC1)c1n[nH]c(=O)c2ccccc12 | -9.86%

Row | SMILES | cytotoxicity at 10 µM
93 | CCc1nc(CN(C)C2CCN(CC(F)(F)F)C2)no1 (configuration not stated) | -16.8%
94 | Cc1ccc(CNC(=O)CN2CCOC(Cn3cncn3)C2)s1 (configuration not stated) | -8.45%
95 | Cc1nc(C)n(CC2CCCN(CCOc3ccccc3F)C2)n1 (configuration not stated) | -18.5%
96 | CCn1ncc2c1CCCC2NCc1ccc2c(c1)CCO2 (configuration not stated) | -4.47%
97 | Cc1cccc(C2(C(=O)NCC3CCN(CC(F)(F)F)C3)CCC2)c1 (configuration not stated) | -11.5%
98 | CCc1cccc(N2CCC(NC(=O)CCNC(N)=O)CC2)c1 | -12.5%
99 | COc1cccc(CCC(=O)N2CCCC(c3nncn3C)C2)c1 (configuration not stated) | -20.1%
100 | CC(Cn1cccn1)NC(=O)N1CCN(Cc2ccsc2)CC1 (configuration not stated) | -11.6%
101 | CCc1nc(C)c(C(=O)NCCNc2cnccn2)s1 | -4.64%
102 | Cn1cc(CN2CCCN(C(=O)c3ccc4c(c3)COC4)CC2)cn1 | -4.27%
103 | Cn1cc(C(=O)CC2CCCN2C(=O)c2n[nH]c3ccccc23)cn1 (configuration not stated) | -0.842%
104 | CC(c1nc(C2CC2)no1)N1CCN(Cc2ccccc2F)CC1 (configuration not stated) | 1.03%
105 | O=C(Cc1ccc(F)cc1)N1CCN(CC(O)C2CC2)CC1 (configuration not stated) | -15.2%
106 | Cc1ccc(C(=O)N2CC3(CCNCC3)c3cc(Cl)ccc32)cn1 | 1.61%
107 | O=C(c1ccncc1)N1CC2(CCNCC2)c2cc(Cl)ccc21 | -3.22%
108 | Cc1cc2c(=O)n3c(nc2s1)CCN(Cc1cncn1C)CC3 | -14.2%
109 | CCO[C@@H]1CO[C@@]2(CCCN(Cc3scnc3C)C2)C1 | -9.06%
110 | Cn1ncc2c1CCCC2NCc1cccc(F)c1 (configuration not stated) | -15.6%
111 | Cc1ccc(CN2Cc3c(C(=O)N(C)C)nn(C)c3C2)s1 | -12.6%
112 | CN(Cc1cccnc1)[C@@H]1CN(CC2CC2)[C@@H]2CCCO[C@H]12 | -1.48%
